Consider 24 molecules from ChEMBL document CHEMBL1143576, “Discovery of 2-arylthiazolidine-4-carboxylic acid amides as a new class of cytotoxic agents for prostate cancer” (J Med Chem, 2005).

The test system of one test is RH7777. Nature of the test: Antiproliferative effect against RH7777 cell line using sulforhodamine B(SRB) assay. It is filed as functional, cell-based. The settings on record: Rattus norvegicus. An outline of the steps:
(§1)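 Cells seeded at 1000 to 5000 per well, depending on growth rate, and exposed to a range of concentrations for 96 h, in three to five replicates. Stocks were 5 to 20 mM in DMSO, diluted into complete medium. Endpoint cell number was measured by SRB: 10% trichloroacetic acid fixation, 0.4% SRB stain, absorbance at 540 nm.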

A further test deals with LNCaP. Briefly: Antiproliferative activity against prostate cancer LNCaP Cell line using sulforhodamine B(SRB) assay. The settings on record: Homo sapiens, Prostate gland. It is filed as functional, cell-based. In short, it runs like this: as §1
In another test the test system is TSU. Nature of the test: Antiproliferative activity against prostate cancer TSU-Pr1 cell line using sulforhodamine B(SRB) assay. The class given is functional, cell-based. The following applies: Homo sapiens. In short, it runs like this:
as §1

The test system of another test is PC-3. Briefly: Antiproliferative activity against prostate cancer PC-3 cell line using sulforhodamine B(SRB) assay. The class given is functional, cell-based, Homo sapiens. The following applies: Homo sapiens, PC-3; read-out: IC50. In short, it runs like this:
as §1

The test system of a further test is DU-145. Nature of the test: Antiproliferative activity against prostate cancer DU-145 cell line using sulforhodamine B(SRB) assay. The class given is functional, cell-based. The following applies: Homo sapiens. In short, it runs like this: as §1
The subject of another test is PPC-1. Nature of the test: Antiproliferative activity against prostate cancer PPC-1 cell line using sulforhodamine B(SRB) assay. It is filed as functional, cell-based. The settings on record: Homo sapiens. In short, it runs like this:
as §1

Each structure is given as a SMILES string. Bounds are passed on as bounds.

As usually defined, the IC50 is the midpoint of a concentration-inhibition curve. On to `CCCCCCCCCCCCCCCCCCNC(=O)[C@H]1CSC(c2ccc(F)cc2)N1` (some centres not stated), for which the IC50 with RH7777 was found to be 17.4 µM; in the test with LNCaP it was 1.9 µM; in the test on TSU, 5.4 µM; in the test with PC-3, 6.8 µM; with DU-145, 5.7 µM; with PPC-1, 2.1 µM.
On to `CCCCCCCCCCCCCCCCCCNC(=O)[C@H]1CSC(c2ccc(Br)cc2)N1` (some centres not stated), for which the IC50 was > 20 µM in the test on RH7777; 5.1 µM in the test on LNCaP; 18.3 µM in the test on TSU; 17.3 µM with PC-3; 13.8 µM with DU-145; 3.7 µM with PPC-1.
Consider `CCCCCCCCCCCCCCCCCCNC(=O)[C@H]1CSC(CCCCCCCCCCCC)N1` (some centres not stated), for which the IC50 with RH7777 was ~20 µM; with LNCaP, 11.9 µM; in the test on TSU, 10.7 µM; with PC-3, 15 µM; in the test with DU-145, 8.9 µM; in the test with PPC-1, 13 µM.
On to `CCCCCCCCCCCCCCCCCCNC(=O)[C@H]1CSC(c2ccc(C)cc2)N1` (some centres not stated), for which the IC50 with RH7777 is > 20 µM; in the test on LNCaP it was 1.9 µM; in the test with TSU, 8 µM; with PC-3 it was 12.8 µM; in the test with DU-145, 10.5 µM; with PPC-1, 1.9 µM.
On to `CCCCCCCCCCCCCCCCCCNC(=O)[C@H]1CSC(Cc2ccccc2)N1` (some centres not stated), for which the IC50 with RH7777 was > 20 µM; with LNCaP, 4.4 µM; in the test on TSU, 11.2 µM; in the test on PC-3 it was 16.4 µM; with DU-145 it was 15.3 µM; in the test on PPC-1 it was 4 µM.
With `CCCCCCCCCCCCCCCCCCNC(=O)[C@H]1CSC(c2ccc([N+](=O)[O-])cc2)N1` (some centres not stated), the IC50 in the test on RH7777 was ~20 µM; with LNCaP, 8.4 µM; with TSU it was 15.9 µM; with PC-3 it was ~20 µM; in the test with DU-145 it was 15.3 µM; in the test on PPC-1 it was 15.3 µM.
Regarding `CCCCCCCCCCCCCCCCCCNC(=O)[C@H]1CSC(c2cccnc2)N1` (some centres not stated), the half-inhibitory concentration (IC50) in the test on RH7777 is 10.5 µM; in the test with LNCaP it was 3.6 µM; in the test with TSU, 7.8 µM; with PC-3, 9.2 µM; with DU-145, 7.5 µM; in the test on PPC-1 it was 2.9 µM.
As for `CCCCCCCCCCCCCCCCCCNC(=O)[C@H]1CSC(c2cc(F)cc(F)c2)N1` (some centres not stated), the IC50 with RH7777 was > 20 µM; in the test with LNCaP, 11.2 µM; in the test on TSU, > 20 µM; with PC-3, > 20 µM; in the test on DU-145, > 20 µM; with PPC-1 it was 10.6 µM.
With `CCCCCCCCCCCCCCCCCCNC(=O)[C@H]1CSC(c2ccc(N(C)C)cc2)N1` (some centres not stated), the IC50 with RH7777 is > 20 µM; with LNCaP it was 1.6 µM; with TSU it was 3 µM; with PC-3 it was 6 µM; in the test with DU-145, 5.3 µM; in the test with PPC-1, 1.1 µM.
As to `CCCCCCCCCCCCCCCCCCNC(=O)[C@H]1CSC(c2c(Cl)cccc2Cl)N1` (some centres not stated), the 50% inhibitory concentration (IC50) was > 20 µM with RH7777; 13.1 µM in the test with LNCaP; 20 µM with TSU; > 20 µM in the test on PC-3; > 20 µM with DU-145; 17.1 µM in the test on PPC-1.
With `CCCCCCCCCCCCCCCCCCNC(=O)[C@H]1CSC(c2ccccc2)N1C(C)=O` (some centres not stated), the IC50 is > 20 µM in the test with RH7777; 16.1 µM in the test on LNCaP; > 20 µM with TSU; ~20 µM with PC-3; ~20 µM with DU-145; 12.6 µM in the test with PPC-1.
For `CCCCCCCCCCCCCCCCCCNC(=O)[C@H]1CSC(c2cccc(O)c2)N1` (some centres not stated), the IC50 with RH7777 worked out at 31 µM; in the test with LNCaP it was 1.7 µM; in the test with TSU, 4 µM; in the test with PC-3, 6.7 µM; in the test on DU-145, 5.7 µM; with PPC-1, 1.2 µM.
Take `CCCCCCCCCCCCCCCCCCNC(=O)[C@H]1CSC(C2CCCCC2)N1` (some centres not stated): the 50% inhibitory concentration (IC50) in the test on RH7777 is > 20 µM; in the test with LNCaP it was 12.8 µM; in the test on TSU it was > 20 µM; with PC-3, > 20 µM; in the test on DU-145 it was > 20 µM; in the test on PPC-1, 9.3 µM.
For the molecule `CCCCCCCCCCCCCCCCCCNC(=O)[C@H]1CSC(c2ccc(F)c(Br)c2)N1` (some centres not stated), the IC50 in the test with RH7777 was determined as 20 µM; in the test with LNCaP it was 3 µM; in the test on TSU it was 14 µM; in the test with PC-3, 13.5 µM; with DU-145 it was 11.3 µM; in the test on PPC-1, 4.7 µM.
Consider `CCCCCCCCCCCCCCCCCCNC(=O)[C@H]1CSC(c2ccc(C#N)cc2)N1` (some centres not stated), for which the 50% inhibitory concentration (IC50) is > 20 µM with RH7777; 5.9 µM with LNCaP; > 20 µM with TSU; > 20 µM in the test on PC-3; > 20 µM in the test on DU-145; 5 µM in the test with PPC-1.
For the molecule `CCCCCCCCCCCCCCCCCCNC(=O)[C@H]1CSC(c2c[nH]c3ccccc23)N1` (some centres not stated), the IC50 is > 20 µM in the test with RH7777; 2.1 µM with LNCaP; 4.4 µM in the test on TSU; 11.5 µM with PC-3; 8.9 µM in the test on DU-145; 1.3 µM in the test with PPC-1.
For the molecule `CCCCCCCNC(=O)[C@H]1CSC(c2ccccc2)N1` (some centres not stated), the IC50 in the test on RH7777 was 52.2 µM; in the test on LNCaP, 12.4 µM; with TSU, 28 µM; in the test on PC-3, 38.5 µM; in the test on DU-145, 44.9 µM; with PPC-1, 34.7 µM.
On to `CCCCCCCCCCCCCCCCCCNC(=O)[C@H]1CSC(c2ccc(-c3ccccc3)cc2)N1` (some centres not stated), for which the IC50 in the test on RH7777, in the test on LNCaP, in the test with TSU, in the test on PC-3, with DU-145 and in the test with PPC-1 was > 20 µM each time.
As to `CCCCCCCCCCCCCCCCCCNC(=O)[C@H]1CSC(c2ccc(OC)cc2)N1` (some centres not stated), the IC50 is > 20 µM in the test on RH7777; 2.1 µM in the test with LNCaP; ~20 µM in the test on PC-3; 8.7 µM in the test on DU-145; 1.5 µM in the test with PPC-1.
In the case of `CCCCCCCCCCCCCCCCCCNC(=O)[C@H]1CSC(c2ccoc2)N1` (some centres not stated), the IC50 with RH7777 is 10.4 µM; in the test with LNCaP, 1.7 µM; with TSU it was 4.2 µM; with PC-3 it was 8.1 µM; with DU-145, 6.6 µM; in the test on PPC-1 it was 1.1 µM.
Take `CCCCCCCCCCCCCCCCCCNC(=O)[C@H]1CSC(c2ccc(OC)c(OC)c2)N1` (some centres not stated): the IC50 worked out at 10.3 µM in the test on RH7777; 0.85 µM in the test with LNCaP; 2.4 µM in the test with TSU; 5.2 µM in the test on PC-3; 4.5 µM in the test with DU-145; 0.58 µM in the test on PPC-1.
On to `CCCCCCCCCCCCCCCCCCNC(=O)[C@H]1CSC(c2cc(OC)c(OC)c(OC)c2)N1` (some centres not stated), for which the IC50 in the test with RH7777 is 11.4 µM; with LNCaP it was 0.82 µM; in the test with TSU, 2.4 µM; in the test with PC-3 it was 4 µM; in the test with DU-145, 3.9 µM; with PPC-1 it was 0.48 µM.
Regarding `CCCCCCCCCCCCCCCCCCNC(=O)[C@H]1CSC(c2ccc(NC(C)=O)cc2)N1` (some centres not stated), the IC50 in the test with RH7777 is 21.1 µM; in the test on LNCaP, 1.3 µM; with TSU it was 0.94 µM; in the test on PC-3 it was 5.6 µM; with DU-145 it was 3.1 µM; with PPC-1, 0.55 µM.
`CC(=O)O[C@H]1C(=O)[C@@]2(C)[C@H]([C@H](OC(=O)c3ccccc3)[C@]3(O)C[C@H](OC(=O)[C@H](O)[C@@H](NC(=O)c4ccccc4)c4ccccc4)C(C)=C1C3(C)C)[C@]1(OC(C)=O)CO[C@@H]1C[C@@H]2O` [PACLITAXEL]: the half-maximal inhibitory concentration (IC50) came out at 0.002 µM in the test with LNCaP; 0.0021 µM with TSU; 0.0034 µM in the test with PC-3; 0.0027 µM in the test with DU-145; 0.0034 µM with PPC-1.
